This is an account of results in the array DNA melting data of Ke et al. (doi:10.1101/2024.01.08.574731).

Data set [1] can be described thus: folding enthalpy; higher = less favourable; fluorescence melt of hairpins on a sequencing array, two-state fit. To be noted: sodium 0.088 M. The procedure, abridged:
(§1)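 Hairpins were imaged by Cy3 fluorescence on a sequenced MiSeq flow cell with annealed Cy3 and quencher oligos, in 50 mM Na-HEPES pH 8.0, 25 mM NaCl, in 2.5 °C steps up to 60 °C. Bootstrapped two-state fits of normalised signals gave melting temperature and folding enthalpy. Four replicates were combined by inverse variance, and fitted temperatures were raised by 9.35 °C to match UV melts.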

Data set [2] is described as follows: melting temperature; fluorescence melt of hairpins on a sequencing array, two-state fit, raised by 9.35 °C to match UV melts. To be noted: sodium 0.088 M. The procedure, abridged: as §1

GTCCGGCCGAAAGGCGAC (((..(((....)))))): in data set [1], the folding enthalpy was -12.8 kcal/mol. Moreover, the Tm in data set [2] stood at 41.7 °C.

Consider GAGGGTGGAAACACTCTC (((.(((....))).))), for which the folding enthalpy in data set [1] was -29.9 kcal/mol. Besides, in data set [2], the Tm is 52.3 °C.

As for GTTCAAGGAAACCTGAAC (((((.(....).))))), the folding enthalpy in data set [1] was -30.1 kcal/mol. Moreover, the Tm in data set [2] stood at 35.6 °C.

As for GCTGTTGGAAACAACAGC (((((((....))))))), in data set [1], the folding enthalpy is -44.5 kcal/mol. Moreover, the Tm in data set [2] amounted to 67.1 °C.

As to CGTACGGAAACGTGCACG ((((((....)))..))), in data set [1], the folding enthalpy is -14.5 kcal/mol. The Tm in data set [2] was 36.2 °C.

On to GGGTACGGAAACACACCC ((((..(....)..)))), for which the folding enthalpy in data set [1] is -21.9 kcal/mol. Moreover, the Tm in data set [2] was found to be 32.6 °C.

In the case of GCTGATACGAAAGTAAGC (((..(((....)))))), the folding enthalpy in data set [1] is -14.4 kcal/mol. For the same sequence, the Tm in data set [2] was found to be 33.9 °C.

With GATCACTGCAGTGATC ((((((....)))))), in data set [1], the folding enthalpy is -44.7 kcal/mol. Also, the Tm in data set [2] came to 61.7 °C.

As to GGAGTGGGAAACCACTCC (((((((....))))))), the folding enthalpy in data set [1] is -38.6 kcal/mol. In addition, the Tm in data set [2] amounted to 68.2 °C.

Consider GTCACTGGAAACAGTGAC (((((((....))))))), for which the folding enthalpy in data set [1] is -46.7 kcal/mol. In data set [2], the Tm was 63 °C.

On to GCACGGGGAAACCTGTGC ((((.((....)).)))), for which the folding enthalpy in data set [1] is -37.7 kcal/mol. Also, the Tm in data set [2] was 58.6 °C.

As for GGTGGGGCGAAAGCCACC (((..(((....)))))), the folding enthalpy in data set [1] is -12.3 kcal/mol. Further, in data set [2], the Tm turned out to be 54.5 °C.

For GTCAGCGGAAACGTTGAC ((((.((....)).)))), the folding enthalpy in data set [1] was -43.5 kcal/mol. For the same sequence, the Tm in data set [2] stood at 52.9 °C.

GCTGGAGGAAACTTCGGC ((.(.((....)).).)): the folding enthalpy in data set [1] was -29.6 kcal/mol. Also, the Tm in data set [2] turned out to be 37.2 °C.

Regarding GTACTACGAAAGTATAC (((.(((....)))))), in data set [1], the folding enthalpy was -15.3 kcal/mol. Besides, in data set [2], the Tm is 27.9 °C.

As for GCACTGAAAAGTGC (((((....))))), the folding enthalpy in data set [1] was -35.1 kcal/mol. For the same sequence, in data set [2], the Tm came to 61 °C.

On to GTAGGGGGAAACCCCTAC (((((((....))))))), for which the folding enthalpy in data set [1] was -37.4 kcal/mol. Further, the Tm in data set [2] was 61.9 °C.

Regarding GAACGCGAAAGCGTCTTC ((((((....)))..))), in data set [1], the folding enthalpy is -21.6 kcal/mol. For the same sequence, the Tm in data set [2] is 62.6 °C.

For CGTCGCGGAAACGCTACG (((.(((....))).))), the folding enthalpy in data set [1] was -28.9 kcal/mol. Besides, in data set [2], the Tm was determined as 49.3 °C.

Turning to GCATGCGAAAGCAGATGC ((((((....)))..))), the folding enthalpy in data set [1] was -24.6 kcal/mol. In addition, the Tm in data set [2] is 51.4 °C.

As to GATCGCCTGGCGATC ((((((...)))))), the folding enthalpy in data set [1] was -35.7 kcal/mol. In addition, the Tm in data set [2] was determined as 67.9 °C.

In the case of GGCTCAGGAAACTGAGTC (.(((((....))))).), in data set [1], the folding enthalpy is -40.2 kcal/mol. Moreover, the Tm in data set [2] was 52.6 °C.

As for GACTATCCGAAAGGAGTC (((..(((....)))))), the folding enthalpy in data set [1] was -17 kcal/mol. Also, the Tm in data set [2] is 34.1 °C.

For the sequence GGCTGAGAAATCAGCC ((((((....)))))), in data set [1], the folding enthalpy was -34.3 kcal/mol. In data set [2], the Tm came to 65.7 °C.

For the sequence GCTCACGAAAGTGAAAGC ((((((....)))..))), the folding enthalpy in data set [1] was -21 kcal/mol. For the same sequence, the Tm in data set [2] was 48.9 °C.

For the sequence GATCCAAGCCTGGATC ((((((....)))))), in data set [1], the folding enthalpy was -40 kcal/mol. In data set [2], the Tm turned out to be 50.6 °C.

Take GATCCCTTCGGGATC ((((((...)))))): the folding enthalpy in data set [1] was -41.1 kcal/mol. For the same sequence, the Tm in data set [2] was found to be 65.3 °C.

On to GTGTAGGGAAACCTACAC (((((((....))))))), for which the folding enthalpy in data set [1] was -41.1 kcal/mol. In addition, the Tm in data set [2] came out at 61.5 °C.

On to GGACGTCGAAAGACCTCC (((.(((....))).))), for which, in data set [1], the folding enthalpy was -22.3 kcal/mol. In addition, the Tm in data set [2] was found to be 41.2 °C.

For the sequence GTCCGCGAAAGCGTTGAC ((((((....)))..))), the folding enthalpy in data set [1] is -14.4 kcal/mol. Also, the Tm in data set [2] was 36.8 °C.

For GTCAGTCGAAAGACCGAC (((.(((....))).))), in data set [1], the folding enthalpy is -22.1 kcal/mol. The Tm in data set [2] came out at 47.4 °C.

Turning to GCGTAGGGAAACCCACGC ((((.((....)).)))), the folding enthalpy in data set [1] was -37.3 kcal/mol. For the same sequence, the Tm in data set [2] amounted to 54.3 °C.

Regarding GATCTTACAAAGATC ((((((...)))))), the folding enthalpy in data set [1] was -32.2 kcal/mol. Also, the Tm in data set [2] came out at 44.4 °C.

As to GCGTACCCACGC ((((....)))), the folding enthalpy in data set [1] is -21.2 kcal/mol. In addition, the Tm in data set [2] worked out at 53.1 °C.

For the sequence GCCAACGAAAGTTTTGGC ((((((....)))..))), the folding enthalpy in data set [1] was -23.2 kcal/mol. Further, the Tm in data set [2] is 44.6 °C.

Consider GCCGTGCGAAAGCAGCGC ((..(((....)))..)), for which, in data set [1], the folding enthalpy is -13.9 kcal/mol. In data set [2], the Tm stood at 55.9 °C.

With GGGAGCGAAAGCTGCCCC ((((((....)))..))), in data set [1], the folding enthalpy is -12.6 kcal/mol. The Tm in data set [2] was found to be 58.1 °C.
